Usually CC50 stands for the concentration giving 50% cytotoxicity. In general, MIC refers to the least concentration at which growth counts as inhibited. By Tmax is commonly meant the time at which the peak concentration occurs.

Converted amounts (≈) assume the structure as drawn.

Data set [1] in a line: Selectivity index, ratio of CC50 for African green monkey Vero cells to MIC for Mycobacterium tuberculosis H37Rv. In kind it is toxicity. The settings on record: read-out: Selectivity Index. A digest of the protocol:
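SI calculated as CC50/MIC against H37Rv. Viability read by MTT, CC50 by Bliss analysis. MIC comes from the 7-day visual broth test.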

A short description of data set [2]: Cytotoxicity against African green monkey Vero cells after 72 hrs by MTT assay. In kind it is cell-based. The conditions noted are these: chlorocebus sabaeus. A general note: Tetrazolium assays rely on reduction of a dye to a coloured formazan, in cell work by metabolically active cells.
Data set [3] deals with Mycobacterium tuberculosis. Kind of data set: Antimycobacterial activity against Mycobacterium tuberculosis H37Rv incubated for 7 days by rapid direct susceptibility test. In kind it is functional. The conditions noted are these: 168 h. A digest of the protocol: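 Two-fold dilutions of compound mixed with MTB suspension holding 4×10^-3 mg cells (H37Rv, or MDR strain resistant to ethambutol, INH and RIF) in 48-well plates. Incubation at 37 °C in a wet box. Cells in each well observed by continuous visual high-magnification system, re-read 7 days later. MIC taken as lowest concentration inhibiting visible growth.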

A short description of data set [4]: Tmax in ICR mouse at 25 mg/kg, po administered as single dose. The class given is ADME, organism-based. The conditions noted are these: in vivo. A digest of the protocol: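 SPF female ICR mice (20-25 g), 3 per group, given a single oral dose of 25 mg/kg as a suspension in 0.5% CMC. Blood drawn from the jugular vein at 0.25, 0.5, 1, 2, 4, 6, 8 and 24 h post-dose. AUC(0-inf), t1/2, Cmax and Tmax derived directly from the concentration-time data.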

As for `CO[C@H]1/C=C/O[C@@]2(C)Oc3c(C)c(O)c4c(O)c(c(/C=N/N5CCN(C)CC5)c(O)c4c3C2=O)NC(=O)/C(C)=C\C=C\[C@H](C)[C@H](O)[C@@H](C)[C@@H](O)[C@@H](C)[C@H](OC(C)=O)[C@@H]1C` [RIFAMPIN], in data set [1], the selectivity ratio is 1024. Besides, in data set [2], half-maximal cytotoxicity (CC50 at 72 h) was put at 512 µM.
As for `NNC(=O)c1ccncc1` [ISONIAZID], the selectivity ratio in data set [1] was found to be 4096. In data set [2], this molecule returned a CC50 at 72 h of 256 µM. Also, the MIC in data set [3] came out at 0.06 µg/mL (≈ 0.438 µM).
Take `CCOC(=O)c1c(-c2ccc(OC)cc2)oc2ccc(OCc3cn(CCN4C(=O)/C(=N/NC(N)=S)c5cc(OC)ccc54)nn3)cc12`: in data set [4], the Tmax was found to be 1.24 h.
Take `CCOC(=O)c1c(-c2ccc(O)cc2)oc2ccc(O)c(CN3CCCCC3)c12`: the Tmax in data set [4] was found to be 3.46 h.

The record behind these values is ChEMBL document CHEMBL4261608, “Design, synthesis and anti-mycobacterial activity evaluation of benzofuran-isatin hybrids” (Eur J Med Chem, 2018).
